HSF1 inhib = HSF1 inhibition | NIH3T3-HGL HSE-luciferase, MG132-induced, luminescence 8 h; active compounds read low | activity change, negative = inhibition, % at 7.5 µM (by protocol) | 0.77% of 300,000 active | AID 2098;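 active = more than half of replicate wells show activity change below -50%, luminescence cut by over half; inconclusive = some wells, but at most half, below -50%; inactive = no replicate well below -50%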;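 also: luciferase reports HSF-1 transcriptional activity via heat shock element; 0% = median of DMSO wells and -100% = zero luminescence signal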
T cruzi repl = blocks replication of Trypanosoma cruzi; T. cruzi beta-gal in NIH3T3, luminescence, 90 h; inhibition, % (concentration not given with the values); 1.4% of 300,000 active; AID 1885;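 active = mean inhibition across valid replicates above about 55%, limit read from the data; inconclusive = mean below that limit but half or more replicates reach it; inactive = mean below it, under half of replicates reach it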;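 also: signal also drops with host cell toxicity which is not excluded here; 0% = plate median of DMSO wells and 100% = zero luminescence signal; higher percent means less beta-gal luminescence so fewer parasites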
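assay system = mouse NIH/3T3 fibroblasts infected with β-gal-expressing T. cruzi Tulahuen C4 | input = 5,000 NIH/3T3 host cells per well | buffer or medium = DMEM plus 2% FBS | timing = 3 h host attachment, then at least 90 h co-culture | measured by = GalScreen luminescence, 60 min | evaluation = luminescence reflecting intracellular parasite burden, expressed as percent inhibition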
HSF1 activator = increases HSF-1 driven luciferase reporter signal; NIH3T3-HGL HSF-1 luciferase reporter, MG132, 8 h; 100% = twice DMSO control signal; activation, % at 9 µM; AID 504408; 1.7% of 300,000 active;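 active = mean replicate activation of at least 50% with a set share of replicates each reaching 50%; inconclusive = only one of those two conditions met; inactive = mean below 50% and too few replicates reaching it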;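 also: 0% = median of the neutral control wells and 100% = twice that signal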
Calb FLC = C. albicans growth modulation with fluconazole | growth inhibition, % (test concentration not listed) | AID 1979 | 0.57% of 300,000 active | C. albicans CaCi-2 + fluconazole, Alamar Blue growth, 48 h;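 active = growth inhibition above about 58% in most replicates, limit read from the data, passing the limit was not always enough; inconclusive = exactly half the replicates above a set limit; inactive = most replicates below a set limit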;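 also: all wells also contain fluconazole at 8 µg/ml as a sub-toxic cotreatment; 0% = median of DMSO wells and 100% = median of geldanamycin control wells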
HIF act = HIF pathway transcriptional activation. U2OS HRE-luciferase reporter, luminescence; normalized: DMSO 0%, desferrioxamine 100%. activation, % at 7.5 µM (by protocol). 0.32% of 300,000 active;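 active = mean activation of at least 10% of the iron chelator positive control signal, with at least half of replicates also reaching 10%; inconclusive = mean and replicate majority disagree about reaching 10%; inactive = mean and most replicates under 10%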
* = called active by the depositor; ? = inconclusive; . = no result shown. Only some compounds are listed: those with a hit (about 4.4% of all), similar ones and a draw of the others.

SMILES | HSF1 inhib | T cruzi repl | HSF1 activator | Calb FLC | HIF act
S=C(Nc1cc(Cl)cc(Cl)c1)NC1CCN(Cc2ccccc2)CC1 | 0 | 45 | 6 | -7 | -2
O=C(NNC1=Nc2cccc3cccc1c23)c1ccc(Br)cc1 | -9 | 62* | -13 | -4 | 0
Cc1cc(F)ccc1NS(=O)(=O)c1c(C(=O)N2CCOCC2)c(C)n(C)c1C | 0 | -13 | -18 | -1 | 0
COc1ccc(F)cc1C(=O)C1CCCN(Cc2cccn2-c2ccccn2)C1 (stereo not given) | -64* | 25 | -71 | 12 | 0
O=C(CSc1nc2c(c(=O)[nH]1)CCC2)Nc1ccc(F)cc1 | 25 | -10 | 68* | 11 | 0
O=C(Cn1cnc2cc([N+](=O)[O-])ccc2c1=O)Nc1ccccc1-c1ccccc1 | 10 | 58* | -7 | -1 | -1
CCCCOC(=O)n1c(SCC(=O)N(CC)CC)nc2ccccc21 | 4 | 15 | 14 | -11 | 0
Cc1[nH]n(-c2ccccc2)c(=O)c1/C=N/N1C(=O)c2ccc3c4c(ccc(c24)C1=O)CC3 | 34 | -6 | 75* | -35 | 0
O=c1oc2cc([N+](=O)[O-])ccc2nc1/C=C(O)/C=C/c1ccccc1 | 0 | 7 | 10 | 0 | 0
COc1ccc(C(=O)CC(=O)C(=O)Nc2ccc(Cl)cc2)cc1 | 18 | 2 | 45 | -16 | -6
COc1ccc(CNCCC(c2ccccc2)c2ccc3c(c2)OCO3)cc1 (stereo not given) | 7 | 59* | 4 | 22 | -1
Cc1cccc(CCNS(=O)(=O)c2ccc3c(c2)CCN3C(=O)CCC(=O)O)c1 | -4 | -6 | -6 | 1 | 0
C/C=C1\COC(C(=O)NCc2ccccc2)(C(F)(F)F)C=C1C=C(C)C (stereo not given) | 135 | 13 | 153* | 7 | -1
O=C(Nc1ccc(F)cc1F)c1cc2nc3c(c(C(F)(F)F)n2n1)CCCC3 | -55* | 7 | -62 | 8 | 3
COc1cc(C(=O)NC(=S)N(CCc2ccccc2)CCc2ccccc2)cc(OC)c1OC | -5 | 51 | 20 | 93* | -1
Cc1nn(Cc2ccc(F)cc2)c(C)c1NC(=O)CCCn1nc([N+](=O)[O-])cc1C | 2 | 19 | 8 | -2 | 0
COc1cc(SC)ccc1C(=O)Nc1ccc2c(c1)CCC2 | 61 | 1 | 93* | 11 | 0
COc1cc(S(=O)(=O)Nc2ncccc2C)c(OC)cc1Cl | 10 | -3 | -2 | -1 | 0
CCCc1nc(Nc2nc3ccccc3o2)nc(C)c1C(=O)OCC | 33 | 23 | 64* | 34 | 1
CCCCn1c(N)c(N(CCC(C)C)C(=O)c2ccc([N+](=O)[O-])s2)c(=O)[nH]c1=O | 22 | 64* | 40 | 0 | 0
COc1ccc(NC(=O)CNC(=O)c2nn(-c3ccc(OC)cc3OC)c(=O)c3ccccc23)c(OC)c1 | 1 | 6 | -12 | 93* | -1
CCOC(=O)COc1ccc(S(=O)(=O)NC2CC2)cc1 | 6 | -5 | -3 | 1 | -2
CCc1cc2c(=O)[nH]c(N3CCCC3)nc2s1 | 13 | -12 | 2 | 30 | 2
COc1ccc(C(CNc2ccc(S(=O)(=O)N3CCCC3)cc2[N+](=O)[O-])N2CCCC2)cc1 (stereo not given) | 0 | 59* | -3 | 1 | 0
COc1ccc2sc(N(CCCN(C)C)C(=O)c3ccc(S(=O)(=O)N4CCCc5ccccc54)cc3)nc2c1 | -17 | 62* | -6 | 46 | -60
SMILES | HSF1 inhib | T cruzi repl | HSF1 activator | Calb FLC | HIF act
Cc1cc(O)c(/C=N/Nc2ccc(Cl)cc2)c(=O)o1 | 15 | 22 | 38 | 87* | 0
CCOc1ccc(NC(=O)C(C)Oc2ccccc2C(=O)Nc2ccc(C)c(Cl)c2)cc1 (stereo not given) | 5 | 72* | 12 | 22 | 0
Cc1ccccc1NC(=O)c1cccc(NC(=O)CCC(=O)O)c1 | -3 | -4 | -8 | -7 | 0
COc1ccc(Cl)cc1N1C(=O)CN(Cc2cc(OC)c(OC)c(OC)c2)C1=S | 2 | -4 | -6 | 1 | 1
O=C(Oc1ccc(Cl)c2cccnc12)c1cccc([N+](=O)[O-])c1 | -3 | -3 | 1 | 85* | 0
O=C(O)c1ccc(-c2ccc(-c3ccccc3)cc2)s1 | -51* | -5 | -51 | 9 | -5
CNC(=S)/N=C/NOCc1ccc(Cl)cc1Cl | 2 | 74* | 16 | 93* | 0
Oc1c(N=NC(=S)Nc2ccccc2F)c2ccccc2n1Cc1ccc(Cl)cc1 | -18 | 61* | -19 | 7 | 1
COc1cc2cc(Oc3ccc4ccc(=O)oc4c3)c(=O)oc2cc1OC(=O)C=C(C)C | 7 | -13 | 1 | 1 | 0
Nc1n[nH]c(N)c1N=Nc1ccc2c(c1)OCO2 | 17 | 74* | 41 | 21 | 3
CN(C)CCCN(C(=O)c1ccc(S(=O)(=O)N(C)C2CCCCC2)cc1)c1nc2ccc(F)cc2s1 | 5 | 36 | 2 | -9 | -1
CCc1nn(CC(=O)NCCCN2CCN(CC)CC2)c(=O)c2cc3occc3n12 | 1 | -4 | -3 | -22 | 0
O=C(Nc1nnc(C2=COCCO2)o1)c1cccc([N+](=O)[O-])c1 | -7 | -4 | -8 | 1 | 0
O=C(COC(=O)c1ccc(Sc2ccccc2)c([N+](=O)[O-])c1)NC1CCS(=O)(=O)C1 (stereo not given) | -7 | 9 | 12 | 2 | 1
CC(C)NC(=O)CCc1nnc(Cc2cccc(C(F)(F)F)c2)o1 | 8 | 1 | 31 | -6 | 1
O=C1CN(C(=O)CNC(=O)c2cccc(Cl)c2)c2ccccc2N1 | -5 | 1 | 0 | -20 | 2
COC(=O)C1CCN(S(=O)(=O)c2ccc(OC)cc2)CC1 | -6 | -3 | -9 | -6 | 0
Cc1c(Cl)ccc2c(C(=O)Nc3cc(C(C)(C)C)on3)cc(-c3ccccn3)nc12 | -7 | 61* | -4 | 0 | 0
O=C1C(=O)c2ccccc2C(O)=C1c1cccc([N+](=O)[O-])c1 | 5 | -3 | 3 | 53 | 23*
COc1ccc(C2=NNC(c3cc(Cl)cc4c3OCOC4)C2)c(O)c1 (stereo not given) | 14 | -7 | 9 | -10 | 0
CCN(C(=O)CN1C(=O)S/C(=C\c2cccc(Cl)c2)C1=O)C1CCS(=O)(=O)C1 (stereo not given) | 31 | -15 | ? | 10 | 0
O=C(/C=C/c1ccccc1)NC(NC(=S)Nc1cc(Cl)ccc1Cl)C(Cl)(Cl)Cl (stereo not given) | 0 | 75* | 3 | -8 | 0
C/C(=N/NC(=O)CNC(=O)c1ccccn1)c1ccc([N+](=O)[O-])cc1 | -81* | 4 | -85 | 2 | 0
O=C(CSc1nnc(-c2ccncc2)n1Cc1ccco1)Nc1cccc(O)c1 | -2 | -14 | -19 | 12 | 0
CC(=O)c1ccc(N2CCN(c3ncccn3)CC2)c([N+](=O)[O-])c1 | 5 | -5 | 12 | 29 | 1
O=C(Nc1ccc(-c2csc(Nc3cccc(C(F)(F)F)c3)n2)cc1)c1ccccc1 | 4 | 79* | 27 | -10 | 1
CCOC(=O)Cc1csc(SCC(=O)Nc2cc(Cl)ccc2Oc2ccccc2)n1 | 9 | -24 | 8 | -9 | 0

High-throughput results: PubChem, Broad Institute
